# Source: ChEMBL document CHEMBL2169772, “Discovery of (2S)-1-[4-(2-{6-amino-8-[(6-bromo-1,3-benzodioxol-5-yl)sulfanyl]-9H-purin-9-yl}ethyl)piperidin-1-yl]-2-hydroxypropan-1-one (MPC-3100), a purine-based Hsp90 inhibitor” (J Med Chem, 2012)
# The source made the active and inactive calls. The calls are words filed in the database; no cut-off is given here.
# Experiments:
# [1] = test system: Mus musculus; experiment: Inhibition of HSP90 in human NCI-N87 cells xenografted nude mouse tumor assessed as induction of HSP70 mRNA expression at 50 to 200 mg/kg, po qd for 22 days; format: functional, organism-based
# [2] = test system: Mus musculus; experiment: Inhibition of HSP90 in human NCI-N87 cells xenografted nude mouse liver assessed as induction of HSP70 mRNA expression at 50 to 200 mg/kg, po qd for 22 days; format: functional, organism-based
# [3] = biological target: T1, Heat shock protein HSP90 (Homo sapiens, UniProt P07900+P08238); experiment: Inhibition of human HSP90 in NCI-N87 cells assessed as degradation of Her2 incubated for 24 hrs by Western blot method; format: cell-based
# How it was run: (§1)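 Cells exposed to a range of concentrations for 24 h. Lysates analyzed by Western blot with Her2-, Hsp70- and Akt-specific antibodies.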
# [4] = test system: Mus musculus; experiment: Toxicity in nude mouse xenografted with human NCI-N87 cells assessed as effect on body weight at 50 mg/kg, po qd for 22 days measured twice a week; format: organism-based; parameters: dose 50 mg/kg, route oral; conditions: in vivo, 528 h
# How it was run: (§2)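 Female nude mice (Crl:NU-Fox1nu) implanted subcutaneously in the right flank with 5 million NCI-N87 cells. At median tumor volume of roughly >100 mm3, randomized to 5 cohorts of 10. Dosed orally once daily for 22 days with vehicle (40% w/w Captisol) or 50, 75, 125 or 200 mg/kg. Tumor size and body weight measured at least twice weekly.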
# [5] = test system: Mus musculus; experiment: Toxicity in nude mouse xenografted with human NCI-N87 cells assessed as effect on body weight at 200 mg/kg, po qd for 22 days measured twice a week; format: organism-based; parameters: dose 200 mg/kg, route oral; conditions: in vivo, 528 h; how it was run: as §2
# [6] = test system: NCI-N87; experiment: Antitumor activity against human NCI-N87 cells xenografted in nude mouse assessed as tumor growth inhibition at 50 mg/kg, po qd for 22 days measured twice a week; format: functional; conditions: NCI-N87, 528 h, read-out: TGI; how it was run: as §2
# [7] = test system: NCI-N87; experiment: Antitumor activity against human NCI-N87 cells xenografted in nude mouse assessed as tumor growth inhibition at 75 mg/kg, po qd for 22 days measured twice a week; format: functional; conditions: NCI-N87, 528 h, read-out: TGI; how it was run: as §2
# [8] = biological target: T1, Heat shock protein HSP90; experiment: Inhibition of human HSP90 in HCT116 cells assessed as degradation of Akt incubated for 24 hrs by Western blot method; format: cell-based; how it was run: as §1
# [9] = biological target: T1, Heat shock protein HSP90; experiment: Inhibition of human HSP90 in HCT116 cells assessed as induction of HSP70 incubated for 24 hrs by Western blot method; format: cell-based; conditions: HCT-116; how it was run: as §1
# [10] = Solubility of compound in phosphate buffer at pH 7.4; format: physicochemical
# [11] = test system: NCI-N87; experiment: Cytotoxicity against human NCI-N87 cells assessed as inhibition of tumor growth incubated for 72 hrs by luminometry; format: functional, cell-based; conditions: NCI-N87, 72 h
# How it was run: (§3)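 Cells seeded at 5000 per well in DMEM with 10% serum and left overnight. Compound added from DMSO dilutions (0.4% DMSO final) for 72 h. After 5 min at room temperature, ATPLite two-step lysis and substrate added, 5 min incubation, then luminescence read. Values are the mean of at least two experiments.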
# [12] = test system: OVCAR-8; experiment: Cytotoxicity against human OVCAR8 cells assessed as inhibition of tumor growth incubated for 72 hrs by luminometry; format: functional, cell-based; conditions: OVCAR-8, 72 h; how it was run: as §3
# [13] = test system: NCI-H69; experiment: Cytotoxicity against human NCI-H69 cells assessed as inhibition of tumor growth incubated for 72 hrs by luminometry; format: functional, cell-based; conditions: NCI-H69, 72 h; how it was run: as §3
# [14] = test system: DU-145; experiment: Cytotoxicity against human DU145 cells assessed as inhibition of tumor growth incubated for 72 hrs by luminometry; format: functional, cell-based; conditions: DU-145, 72 h; how it was run: as §3
# [15] = test system: HT-29; experiment: Cytotoxicity against human HT-29 cells assessed as inhibition of tumor growth incubated for 72 hrs by luminometry; format: functional, cell-based; conditions: HT-29, 72 h; how it was run: as §3
# [16] = test system: Mus musculus; experiment: Inhibition of HSP90 in mouse liver assessed as induction of HSP70 mRNA expression at 100 mg/kg, po after 6 hrs relative to control; format: functional
# [17] = AUC in Swiss nude mouse at 100 mg/kg, po by LC-ESI-MS/MS method; format: ADME, organism-based; parameters: dose 100 mg/kg, route oral; conditions: plasma
# How it was run: (§4)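 Single oral gavage in mice, vehicle 40% Captisol in phosphate buffer. EDTA plasma from cardiac puncture. Acetonitrile precipitation with internal standard, then LC-ESI-MS/MS quantitation against a 10–10 000 ng/mL standard curve. Cmax and AUC by noncompartmental analysis.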
# [18] = Cmax in Swiss nude mouse at 100 mg/kg, po by LC-ESI-MS/MS method; format: ADME, organism-based; parameters: dose 100 mg/kg, route oral; conditions: in vivo; how it was run: as §4
# [19] = AUC in Swiss nude mouse at 10 mg/kg, po by LC-ESI-MS/MS method; format: ADME, organism-based; parameters: dose 10 mg/kg, route oral; conditions: plasma
# How it was run: (§5)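 Mice dosed by oral gavage, vehicle DMA/PEG300/EtOH/H2O (3/40/12/45, v/v/v/v). Blood drawn by cardiac puncture into EDTA plasma. Three or five animals per time point. Plasma precipitated with acetonitrile plus internal standard. Quantified by LC-ESI-MS/MS against a 10–10 000 ng/mL standard curve with QC samples. Noncompartmental analysis.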
# [20] = Cmax in Swiss nude mouse at 10 mg/kg, po by LC-ESI-MS/MS method; format: ADME, organism-based; parameters: dose 10 mg/kg, route oral; conditions: in vivo; how it was run: as §5
# [21] = AUC in Swiss nude mouse at 2.5 mg/kg, iv by LC-ESI-MS/MS method; format: ADME, organism-based; parameters: dose 2.5 mg/kg, route intravenous; conditions: plasma
# How it was run: (§6)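 Intravenous dose in mice, vehicle DMA/PEG300/EtOH/H2O 3/40/12/45. Sampling at 5, 15, 30, 60, 120, 240, 480 and 720 min, three or five animals per time point. Cardiac-puncture EDTA plasma. Acetonitrile protein precipitation with internal standard, then LC-ESI-MS/MS (10–10 000 ng/mL curve). Parameters by noncompartmental fit.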
# [22] = Volume of distribution in Swiss nude mouse at 2.5 mg/kg, iv by LC-ESI-MS/MS method; format: ADME, organism-based; parameters: dose 2.5 mg/kg, route intravenous; conditions: in vivo; how it was run: as §6
# [23] = test system: Mus musculus; experiment: Hepatic clearance in Swiss nude mouse at 2.5 mg/kg, iv by LC-ESI-MS/MS method; format: ADME, organism-based, Liver; parameters: dose 2.5 mg/kg, route intravenous; conditions: in vivo; how it was run: as §6
# [24] = Cytotoxicity against human NCI-ADR-RES cells overexpressing P-gp 1 assessed as inhibition of tumor growth incubated for 72 hrs by luminometry; format: functional, cell-based; how it was run: as §3
# [25] = test system: HCT-116; experiment: Cytotoxicity against human HCT116 cells assessed as inhibition of tumor growth incubated for 72 hrs by luminometry; format: functional, cell-based; conditions: HCT-116, 72 h; how it was run: as §3
# [26] = biological target: T1, Heat shock protein HSP90; experiment: Inhibition of human HSP90 using BODIPY labelled geldanamycin as substrate by fluorescence polarization assay; format: protein assay
# [27] = biological target: T1, Heat shock protein HSP90; experiment: Inhibition of human HSP90 in HCT116 cells expressing Her2 gene assessed as degradation of Her2 after 4 hrs by luciferase reporter gene assay; format: cell-based; conditions: hct-116
# How it was run: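 HCT116 cells stably transfected with Her2 kinase domain (aa 641–975) fused to firefly luciferase. Seeded at 10 000 per well in DMEM with 10% serum and left overnight. Compound added from DMSO (0.4% final) for 4 h. Steady-Glo added at room temperature for 5 min, then luminescence read.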
# [28] = Oral bioavailability in Swiss nude mouse at 100 mg/kg administered using captisol and phosphate buffer system formulation by LC-ESI-MS/MS method; conditions: in vivo
# [29] = test system: NCI-N87; experiment: Antitumor activity against human NCI-N87 cells xenografted in nude mouse assessed as tumor regression at 125 mg/kg, po qd for 22 days measured twice a week; conditions: 528 h
smiles,measurement,setting,value
C[C@H](O)C(=O)N1CCC(CCn2c(Sc3cc4c(cc3Br)OCO4)nc3c(N)ncnc32)CC1,inhibition,[1],Active
same,inhibition,[2],Active
same,IC50,[3],100 nM
same,inhibition,[3],Dose-dependent effect
same,Activity,[4],Non-toxic
same,Activity,[5],Non-toxic
same,inhibition in vivo at 50 mg/kg,[6],37%
same,inhibition in vivo at 75 mg/kg,[7],62%
same,inhibition,[8]; HCT-116,Dose-dependent effect
same,IC50,[8]; hct-116,100 nM
same,inhibition,[9],Dose-dependent effect
same,solubility,[10],20 µM
same,IC50,[11],200 nM
same,IC50,[12],490 nM
same,IC50,[13],150 nM
same,IC50,[14],530 nM
same,IC50,[15],420 nM
same,fold change (FC),[16],53
same,AUC,[17],81800 ng·h/mL
same,Cmax,[18],13100 ng/mL
same,AUC,[19],3210 ng·h/mL
same,Cmax,[20],2800 ng/mL
same,AUC,[21],2110 ng·h/mL
same,Vd,[22],2.44 L/kg
same,CLH,[23],19.78 mL/min/kg
same,IC50,[24],4300 nM
same,IC50,[25],540 nM
same,IC50,[26],140 nM
same,IC50,[27],60 nM
same,bioavailability,[28],> 50%
same,tumor regression at 125 mg/kg,[29],10%
